# From ChEMBL document CHEMBL2062448, “A substituted 3,4-dihydropyrimidinone derivative (compound D22) prevents inflammation mediated neurotoxicity; role in microglial activation in BV-2 cells” (Bioorg Med Chem Lett, 2012)
# The source made the active and inactive calls. No cut-off for these calls is given here.
# How the values were obtained:
# BV-2 [1] = assay: Antineuroinflammatory activity in […] cells assessed as inhibition of LPS-induced nitric oxide production at 10 uM treated 30 mins before LPS challenge measured after 24 hrs by Griess reaction; assay type: functional
# Outline: (§1)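 BV-2 cells at 3 × 10⁴ cells/well in DMEM with 5% FBS at 37 °C, 5% CO₂. Cells were pretreated 30 min, then given LPS 100 ng/ml for 24 h. Supernatant was mixed 1:1 with Griess reagent (1% sulfanilamide, 0.1% naphthylethylenediamine in 5% phosphoric acid). Absorbance at 570 nm was read after 10 min against a sodium nitrite standard.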
# BV-2 [2] = assay: Cytotoxicity against LPS-induced […] cells assessed as cell viability after 24 hrs by MTT assay; assay type: cell-based; conditions: bv-2, 24 h
# Outline: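 BV-2 viability measured by MTT after 30 min pretreatment with 5, 10 or 20 µM, followed by LPS 100 ng/ml for 24 h. Mean ± S.E.M. of three independent experiments.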
# BV-2 [3] = assay: Antineuroinflammatory activity in […] cells assessed as inhibition of LPS-induced PGE2 production at 5 to 20 uM treated 30 mins before LPS challenge measured after 24 hrs by competitive enzyme immunoassay; assay type: functional, cell-based
# Outline: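 BV-2 cells plated at 1.5 × 10⁶ cells/well and pretreated with 5, 10 or 20 µM for 30 min. LPS 100 ng/ml was then added for 24 h. PGE₂ in medium was measured by competitive enzyme immunoassay kit. Mean ± S.E.M. of three independent experiments.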
# BV-2 [4] = assay: Antineuroinflammatory activity in […] cells assessed as inhibition of LPS-induced iNOS expression at 5 to 20 uM after 6 hrs by Western blot analysis; assay type: functional, cell-based
# Outline: (§2)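 BV-2 cells exposed to LPS 100 ng/ml with or without 5–20 µM for 6 h. Lysates were run on 8–12% SDS-PAGE and transferred to nitrocellulose. Blots were probed 12 h for iNOS or COX-2, then HRP secondary 1 h at room temperature, ECL detection and densitometry. Three independent experiments.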
# BV-2 [5] = assay: Antineuroinflammatory activity in […] cells assessed as inhibition of LPS-induced COX2 expression at 5 to 20 uM after 6 hrs by Western blot analysis; assay type: functional, cell-based; outline: as §2
# BV-2 [6] = assay: Antineuroinflammatory activity in […] cells assessed as inhibition of LPS-induced TNFalpha production treated 30 mins before LPS challenge measured after 24 hrs by ELISA; assay type: functional, cell-based
# Outline: (§3)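 BV-2 cells plated at 1.5 × 10⁶ cells/well and pretreated for 30 min. Cells were then exposed to LPS 100 ng/ml for 24 h. IL-1β and TNF-α in culture medium were quantified by immunoassay kit. Mean ± S.E.M. of three independent experiments.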
# BV-2 [7] = assay: Inhibition of LPS-induced ERK kinase phosphorylation in […] cells after 30 mins by Western blot analysis; assay type: cell-based
# Outline: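 BV-2 cells exposed to LPS 100 ng/ml with or without 5–20 µM for 30 min. Lysates were run on 8–12% SDS-PAGE and transferred to nitrocellulose. Blots were probed 12 h for phospho-p38, -JNK or -ERK, then HRP secondary 1 h at room temperature, ECL detection and densitometry.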
# N2a [8] = assay: Antineuroinflammatory activity in LPS-stimulated […] cells in conditioned media assessed as inhibition of DNA fragmentation in […] cells treated 30 mins before LPS challenge measured after 24 hrs by Gel electrophoresis; assay type: functional, cell-based
# Outline: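 BV-2 cells pretreated with 5, 10 or 20 µM for 30 min, then stimulated with LPS 100 ng/ml for 24 h. Conditioned media were applied to N2a cells for 24 h. Cells were scraped and pelleted at 7500 rpm for 5 min. DNA fragmentation was resolved by gel electrophoresis alongside vehicle CM and LPS-with-vehicle CM lanes.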
# N2a [9] = assay: Antineuroinflammatory activity in LPS-stimulated […] cells in conditioned media assessed as recovery of Bcl-2 expression in […] cells treated 30 mins before LPS challenge measured at 5 to 20 uM after 24 hrs by Western blot analysis; assay type: functional, cell-based
# Outline: (§4)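 BV-2 cells pretreated with 5, 10 or 20 µM for 30 min, then LPS 100 ng/ml for 24 h. Conditioned media were collected and applied to N2a cells for 24 h. Lysates were run on 8–12% SDS-PAGE and transferred to nitrocellulose. Blots were probed 12 h with primary antibodies (cleaved caspase-3, Bax, Bcl-2), then HRP secondary 1 h at room temperature, ECL detection and densitometry. Mean ± S.E.M. of three independent experiments.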
# N2a [10] = assay: Antineuroinflammatory activity in LPS-stimulated […] cells in conditioned media assessed as inhibition of Bax expression in […] cells treated 30 mins before LPS challenge measured at 5 to 20 uM after 24 hrs by Western blot analysis; assay type: functional, cell-based; outline: as §4
# N2a [11] = assay: Antineuroinflammatory activity in LPS-stimulated […] cells in conditioned media assessed as inhibition of caspase-3 activation in […] cells treated 30 mins before LPS challenge measured at 5 to 20 uM after 24 hrs by Western blot analysis; assay type: functional, cell-based; outline: as §4
# N2a [12] = assay: Antineuroinflammatory activity in LPS-stimulated […] cells in conditioned media assessed as inhibition of […] cell death treated 30 mins before LPS challenge measured after 24 hrs by MTT assay; assay type: functional, cell-based
# Outline: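 BV-2 cells (DMEM, 5% FBS) pretreated with 5, 10 or 20 µM for 30 min, then LPS 100 ng/ml for 24 h. Conditioned media were transferred to N2a cells (DMEM, 10% FBS) for 24 h, and N2a viability was read by MTT. Mean ± S.E.M. of three independent experiments; one-way ANOVA with Tukey post test.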
# BV-2 [13] = assay: Antineuroinflammatory activity in […] cells assessed as inhibition of LPS-induced IL-1beta production treated 30 mins before LPS challenge measured after 24 hrs by ELISA; assay type: functional, cell-based; outline: as §3
# [14] = test system: c-Jun N-terminal kinase, JNK (Mus musculus); assay: Inhibition of LPS-induced JNK kinase phosphorylation in mouse BV2 cells after 30 mins by Western blot analysis; conditions: BV-2
# [15] = test system: MAP kinase p38 (Mus musculus); assay: Inhibition of LPS-induced p38 kinase phosphorylation in mouse BV2 cells after 30 mins by Western blot analysis; conditions: BV-2
# BV-2 [16] = assay: Antineuroinflammatory activity in […] cells assessed as inhibition of LPS-induced nitric oxide production at 5 to 20 uM treated 30 mins before LPS challenge measured after 24 hrs by Griess reaction; assay type: functional, cell-based; outline: as §1
smiles,measurement,setting,value
CCOC(=O)C1=C(C)NC(=S)NC1c1cccc(Oc2ccccc2)c1 (stereo not drawn),inhibition at 10 µM,"BV-2 [1]; Mus musculus, BV-2, read-out: INH",51%
same,Activity,BV-2 [2],Non-toxic
same,inhibition,BV-2 [3],Active
same,inhibition,BV-2 [4],Active
same,inhibition,BV-2 [5],Active
same,inhibition,BV-2 [6],Dose-dependent effect
same,inhibition,BV-2 [7],Dose-dependent effect
same,inhibition,N2a [8],Active
same,Activity,N2a [9],Active
same,inhibition,N2a [10],Active
same,inhibition,N2a [11],Active
same,inhibition,N2a [12],Active
same,inhibition,BV-2 [13],Dose-dependent effect
same,inhibition,[14],Dose-dependent effect
same,inhibition,[15],Dose-dependent effect
CCOC(=O)C1=C(C)NC(=O)NC1c1cccc(Oc2ccccc2)c1 (stereo not drawn),inhibition,BV-2 [16],Active
O=c1cc(-c2ccccc2)oc2cc(O)cc(O)c12,inhibition,BV-2 [1],Active
CCOC(=O)C1=C(C)NC(=O)NC1c1cc(Cl)ccc1O (stereo not drawn),inhibition,BV-2 [16],Active
